# Measured values from ChEMBL document CHEMBL1129975, “Depsides and depsidones as inhibitors of HIV-1 integrase: discovery of novel inhibitors through 3D database searching” (J Med Chem, 1997).
# Key:
# [1] = target: T1, Human immunodeficiency virus type 1 integrase (Human immunodeficiency virus 1, UniProt Q7ZJM1); assay: Inhibitory concentration of compound against 3'-processing of HIV-1 integrase in experiment 1
# [2] = target: T1, Human immunodeficiency virus type 1 integrase; assay: Inhibitory concentration of compound against strand transfer of HIV-1 integrase in experiment 1
# [3] = target: T1, Human immunodeficiency virus type 1 integrase; assay: Inhibitory concentration of compound against strand transfer of HIV-1 integrase in experiment 2
# [4] = target: T1, Human immunodeficiency virus type 1 integrase; assay: Inhibitory concentration of compound against 3'-processing of HIV-1 integrase in experiment 2
# [5] = target: T1, Human immunodeficiency virus type 1 integrase; assay: Inhibitory concentration of compound against disintegration (reversal of strand transfer)of HIV-1 integrase
# Outline: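 Disintegration run under the integrase assay conditions (200 nM enzyme preincubated 30 min at 30 °C in MnCl2/MOPS buffer, then 1 h with substrate). Substrate was a Y-shaped branched oligonucleotide mimicking a strand transfer product, 32P-labelled at the 5′ end of its 15-mer. The core-truncated mutant IN50-212 was used as enzyme. The 30-mer product was resolved on a denaturing 20% gel. IC50 was taken from a percent-inhibition plot.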
# [6] = target: T2, Human immunodeficiency virus type 2 integrase (Human immunodeficiency virus 2, UniProt P89582); assay: Inhibitory concentration of compound against strand transfer of HIV- integrase
# T2 sequence (P89582 whole entry): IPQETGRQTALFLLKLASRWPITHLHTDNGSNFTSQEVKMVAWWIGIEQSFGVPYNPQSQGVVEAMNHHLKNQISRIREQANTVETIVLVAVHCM
# Outline: (§1)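 Integrase (200 nM final) preincubated with inhibitor for 30 min at 30 °C in pH 7.2 MOPS/HEPES buffer with 7.5 mM MnCl2, 10% DMSO, BSA and 2-mercaptoethanol. Then 20 nM 5′-32P-labeled 21-mer U5 LTR duplex was added for 1 h. Quenched with formamide/EDTA dye and run on denaturing 20% PAGE. IC50 read from a plot of % inhibition against drug concentration.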
# [7] = target: T2, Human immunodeficiency virus type 2 integrase; assay: Inhibitory concentration of compound against 3' processing of HIV-2 integrase; outline: as §1
# [8] = target: T1, Human immunodeficiency virus type 1 integrase; assay: Inhibitory concentration of compound against strand transfer of HIV-1 integrase in experiment 1&2
# Outline: (§2)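 Purified recombinant HIV-1 integrase (200 nM final) preincubated with inhibitor for 30 min at 30 °C. Buffer: 25 mM MOPS pH 7.2, 7.5 mM MnCl2, 50 mM NaCl, 10% DMSO, 10% glycerol, 0.1 mg/mL BSA. Then 20 nM 5′-32P-labelled 21-mer blunt-end U5 LTR duplex was added for 1 h. Products were resolved on a denaturing 20% polyacrylamide/urea gel. IC50 was read from a percent-inhibition versus concentration plot.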
# [9] = target: T1, Human immunodeficiency virus type 1 integrase; assay: Inhibitory concentration of compound against 3'-processing of HIV-1 integrase in experiment 1&2; outline: as §2
# [10] = target: T2, Human immunodeficiency virus type 2 integrase; assay: Inhibitory concentration of compound against 3'-processing of HIV-2 integrase
# [11] = target: T2, Human immunodeficiency virus type 2 integrase
# [12] = target: T2, Human immunodeficiency virus type 2 integrase; assay: Inhibitory concentration of compound against strand transfer of HIV-2 integrase; outline: as §1
# T1 sequence (Q7ZJM1 whole entry): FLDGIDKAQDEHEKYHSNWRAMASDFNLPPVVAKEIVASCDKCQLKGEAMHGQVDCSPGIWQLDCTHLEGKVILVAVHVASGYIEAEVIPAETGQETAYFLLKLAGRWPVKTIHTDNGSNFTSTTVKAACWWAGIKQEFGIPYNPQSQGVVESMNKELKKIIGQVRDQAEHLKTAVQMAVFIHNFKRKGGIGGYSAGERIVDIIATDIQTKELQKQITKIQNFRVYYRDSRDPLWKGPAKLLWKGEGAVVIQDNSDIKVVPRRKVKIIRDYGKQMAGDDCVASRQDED
SMILES,IC50 [1],IC50 [2],IC50 [3],IC50 [4],also measured
COc1cc(C)c2c(c1C)OC(=O)c1c(C)c(Cl)c(O)c(C=O)c1O2,2.2 µM,1.6 µM,2.7 µM,2.7 µM,IC50 [5]: 12.8 µM
COc1cc(C(=O)O)c2c(c1C)OC(=O)c1c(C)cc(O)c(C=O)c1O2 [PSOROMIC ACID],17 µM,5.3 µM,12.3 µM,15.1 µM,
Cc1cc(C(c2cc(C)c(O)c(C(=O)O)c2)c2cc(C)c(O)c(C(=O)O)c2)cc(C(=O)O)c1O,20.4 µM,16.7 µM,< 23.4 µM,< 23.4 µM,
COc1cc(C)c2c(c1C=O)Oc1c(c(C)c(O)c3c1C(O)OC3=O)OC2=O (stereo not given) [STICTIC ACID],4.4 µM,2.6 µM,1.9 µM,2.9 µM,IC50 [5]: 11.7 µM
O=C(NO)c1cc(O)c(O)c(O)c1,1.1 µM,0.5 µM,1.6 µM,3.2 µM,IC50 [6]: 1.6 µM; IC50 [7]: 1.6 µM
COC(=O)c1c(C)c2c(c(C)c1O)OC(=O)c1c(C)cc(O)c(C=O)c1O2,,,,,IC50 [8]: 4.4 µM; IC50 [9]: 5.4 µM; IC50 [5]: 26 µM
O=C(O)c1ccc(C(=O)O)c2c(C(=O)O)ccc(C(=O)O)c12,122 µM,176 µM,182 µM,174 µM,
O=C(O)c1cc(/N=N\c2ccccc2C(=O)O)ccc1O,116 µM,116 µM,224 µM,211 µM,
O=C1C(O)=C(c2ccccc2)C12CSC1(CS2)C(=O)C(O)=C1c1ccccc1 (stereo not given),132 µM,172 µM,54.8 µM,60 µM,
O=C(c1ccc(O)cc1O)C1C(c2ccc(O)cc2)OC(c2ccc(O)cc2)C1C(=O)c1ccc(O)cc1O (stereo not given),165 µM,143 µM,129 µM,169 µM,
Cc1c2cc(O)c(=O)cc-2oc2cc(O)c(O)cc12,1.1 µM,1.1 µM,0.9 µM,1.5 µM,IC50 [10]: 2.3 µM; IC50 [11]: 1.5 µM
O=C(O)c1cnc2c(ccc3ncc(C(=O)O)c(O)c32)c1O,7.6 µM,9.8 µM,6.1 µM,6.1 µM,
Cc1ncc(COP(=O)(O)O)c(C2NC(C(=O)O)CS2)c1O (stereo not given),91.7 µM,93.4 µM,31.7 µM,75.1 µM,
C[C@@](O)(/C=C/[C@H]1CC=CC(=O)O1)[C@@H](C[C@@H](O)C=CC=C/C=C/CO)OP(=O)(O)O [FOSTRIECIN],41.3 µM,12.8 µM,52.7 µM,118 µM,
CCOC(=O)c1cnc(NCCCNc2ncc(C(=O)OCC)c(=O)[nH]2)[nH]c1=O,12.8 µM,16.7 µM,7.9 µM,11.6 µM,
CC(=O)C1=C(NNC(=O)c2ccccn2)[C@@]2(C)C(=CC1=O)Oc1c(C(C)=O)c(O)c(C)c(O)c12,73 µM,48.5 µM,55 µM,60.8 µM,IC50 [5]: 39 µM
O=C1OC2C(O)COC2(O)C1(O)Cc1cc(O)c(O)c(Br)c1Br (stereo not given),64.7 µM,50.2 µM,24.3 µM,28.7 µM,
Cc1cc(O)c(C=O)c2c1C(=O)Oc1c(C)c(O)c(C(=O)O)c(C)c1O2,,,,,IC50 [8]: 6.5 µM; IC50 [9]: 4.6 µM; IC50 [5]: 33.5 µM

SMILES,IC50 [1],IC50 [2],IC50 [3],IC50 [4],also measured
Cc1cc(O)c(C=O)c2c1C(=O)Oc1c(CO)c(O)c3c(c1O2)C(O)OC3=O (stereo not given) [SLAZINIC ACID],19 µM,12.6 µM,6.2 µM,16 µM,
O=[N+]([O-])c1cccc(/C=N/CCN2CCN(CC/N=C/c3cccc([N+](=O)[O-])c3O)C2c2cccc([N+](=O)[O-])c2O)c1O,52.7 µM,36.7 µM,49.5 µM,60.8 µM,
Nc1cc(C(=O)O)c(-c2cc(O)c(N)cc2C(=O)O)cc1O,212 µM,234 µM,,,
CCN(CC)c1ccc(Cc2ccc(N(C)C)c(Cl)c2)cc1,61.8 µM,45.8 µM,38.6 µM,78.6 µM,
O=C(Nc1ccc(C(=O)O)c(O)c1)c1ccc(C(=O)Nc2ccc(O)c(C(=O)O)c2)cc1,23.6 µM,16.3 µM,20 µM,25.2 µM,
O=C(O)c1ccccc1C(c1cc(Br)c(O)c(Br)c1)c1ccc(Br)c(O)c1Br (stereo not given),43.7 µM,38.8 µM,27.2 µM,25.6 µM,
CCCCCC(=O)Cc1cc(O)cc2c1C(=O)Oc1cc(O)c(C(=O)O)c(CCCCC)c1O2 [PHYSODIC ACID],,,,,IC50 [8]: 30.9 µM; IC50 [9]: 38.5 µM; IC50 [5]: 32.5 µM
"O=C(/C=C/c1ccc(O)c(O)c1)O[C@@H]1C[C@](O)(C(=O)O)C[C@@H](O)[C@H]1O (single isomer, unassigned) [CHLOROGENIC ACID]",87.8 µM,45.8 µM,31.3 µM,58.2 µM,
COC(=O)c1c(C)cc(OC(=O)c2c(C)cc(O)c(C=O)c2O)c(C)c1O [ATRANORIN],61 µM,36 µM,44 µM,62.4 µM,IC50 [5]: 128 µM
O=C(/C=C/c1ccc(O)c(O)c1)O[C@H]1[C@H](O)C[C@](O)(C(=O)O)C[C@H]1OC(=O)/C=C/c1ccc(O)c(O)c1,1.3 µM,0.6 µM,0.7 µM,0.7 µM,IC50 [12]: 0.5 µM; IC50 [10]: 0.5 µM
Cc1cc(O)c(C=O)c2c1C(=O)Oc1c(COC(=O)/C=C/C(=O)O)c(O)c(C(=O)O)c(C)c1O2 [FUMARPROTOCETRARIC ACID],,,7.3 µM,,IC50 [8]: 4.6 µM; IC50 [9]: 4.9 µM
O=C(NC(Cc1ccc(O)c(O)c1)C(=O)OCc1ccccc1)c1ccc([N+](=O)[O-])cc1 (stereo not given),163 µM,55.4 µM,76.6 µM,253 µM,
CCCCCc1cc2cc(O)cc(Oc3c(O)cc(O)c(C(=O)O)c3CCCCC)c2c(=O)o1,52.2 µM,45.7 µM,,,IC50 [5]: 35 µM
CC(=O)C1=C(O)C=C2Oc3c(C(C)=O)c(O)c(C)c(O)c3[C@@]2(C)C1=O [(+)-USNIC ACID],,,,,IC50 [8]: 124 µM; IC50 [9]: 126 µM; IC50 [5]: 133 µM
CCCCCc1cc(O)cc2c1Oc1cc(O)cc(C(=O)CCCC)c1C(=O)O2,59.9 µM,39.2 µM,28.1 µM,42.2 µM,
Cc1cc(C(O)(c2cc(C)c(O)c(C(=O)O)c2)c2cc(C)c(O)c(C(=O)O)c2)cc(C(=O)O)c1O,35.8 µM,21.8 µM,23 µM,32.8 µM,
Cc1cc(Cc2cc(C)c(O)c(C(=O)O)c2)cc(C(=O)O)c1O,,,,,IC50 [8]: 68.5 µM; IC50 [9]: 61.8 µM
